High-throughput results from PubChem BioAssay.
MT stabilizer – microtubule stabilization, imaging screen. hit rate 0.83% among 200,000. % tubulin-high responders, % at 10 µM. HeLa tubulin immunostaining HCS, 24 h; share of cells brighter than vehicle mean+2SD. AID 2205;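 active means plate Z-score above 3 for both tubulin-high and condensed-nucleus cell shares, with cell loss under 80%, at 10 µM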;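 further: anti alpha tubulin signal scored within the nucleus-defined area of each cell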
b-catenin transl – alters nuclear translocation of beta-catenin in HeLa cells | immunofluorescence imaging | nuclear translocation activity, % at 5 µM | hit rate 0.3% among 190,000;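 active means nuclear translocation activity above 50% at 5 µM, with a well cell count of 50 or more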;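 further: per-cell ratio of nuclear to cytoplasmic median beta-catenin stain intensity; plate controls were DMSO negative control for no effect and GSK-3 inhibitor IX positive control for full effect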
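Test system: human HeLa cells, native beta-catenin. Compound dosing: 5 µM primary single dose, 0.1% DMSO, 0.02–20 µM confirmation series. Incubation: compound exposure 24 h at 37°C. Detection: beta-catenin immunostaining with DAPI counterstain, 20x imaging, 6 fields/well. Read-out basis: Nuclear/cytoplasmic beta-catenin signal ratio, % activation.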
Ba/F3 V617F tox – reduce viability of Ba/F3 cells dependent on JAK2V617F. Ba/F3 EpoR-JAK2V617F viability, ATP luminescence. hit rate 1.1% among 220,000. inhibition, % at 5.6 µM;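 active means inhibition above the campaign mean plus 3 SD over all tested compounds, cut at about 24% in these data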;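 further: cytokine-independent growth of Ba/F3 cells driven by EpoR plus mutant JAK2; 0% = DMSO-treated cells and 100% = JAK inhibitor I control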
IEC-6 tox – kills IEC-6 intestinal cells in KLF5 counter-screen; IEC-6 cytotoxicity, luminescence viability; inhibition, % at 5 µM; hit rate 0.78% among 290,000; AID 1825; in the data active means inhibition above about 22%;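 further: 0% = plate median of test compound wells and 100% = cytotoxic reference compound wells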
BaF3 parental – reduces parental Ba/F3 cell viability, JAK2V617F counter-screen | CellTiter-Glo ATP luminescence | inhibition, % at 5.6 µM | AID 1486 | hit rate 1.1% among 220,000;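 active means inhibition above a per-campaign cutoff, the mean inhibition of all tested compounds plus 3 SD, cut at about 27% in these data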;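 further: 0% = DMSO wells and 100% = JAK Inhibitor I control wells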
APP 5UTR inh – APP translation inhibition; AID 1285; hit rate 0.82% among 190,000; SH-SY5Y APP 5'UTR-luciferase reporter, luminescence; inhibition, % at 2 µM;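 active means inhibition above a set limit, derived from the sample mean plus 3 SD, cut at about 45% in these data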
BaF3 tox 2 – counter-screen for JAK2V617F inhibitors: parental Ba/F3 viability inhibitors | shares compounds with Ba/F3 V617F tox | hit rate 31% among 580 | CellTiter-Glo luminescence; cells kept alive by added IL-3 | inhibition, % at 5.6 µM;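 active means cell growth inhibition above the hit limit set in the earlier mutant JAK2 cell screen, cut at about 27% in these data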;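 further: plate controls were DMSO-treated cells for no effect and JAK Inhibitor I control wells for full effect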
JAK2V617F conf – confirmation: loss of viability in JAK2V617F-dependent Ba/F3 cells | shares compounds with Ba/F3 V617F tox | Ba/F3 EpoR-JAK2V617F viability, CellTiter-Glo luminescence | inhibition, % at 5.6 µM | hit rate 66% among 580;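 active means mean inhibition above the hit cutoff derived in the earlier primary screen, cut at about 25% in these data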;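 further: 0% = DMSO-treated cells and 100% = JAK inhibitor I control wells; higher means lower luminescence from reduced cell ATP and viability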
* = called active by the depositor; . = no result given. Compounds with a hit are over-represented: about 2.2% of the library has one in this group of screens.

SMILES | MT stabilizer | b-catenin transl | Ba/F3 V617F tox | IEC-6 tox | BaF3 parental | APP 5UTR inh | BaF3 tox 2 | JAK2V617F conf
COc1ccccc1C(=O)Nc1onc(C)c1C#N | 2 | 0 | 2 | -2 | 10 | -1 | . | .
CC#CC[N+](C)(C)CC(=O)c1ccccc1 | . | 0 | 0 | -2 | 0 | . | . | .
CCOc1ccccc1N1CCN(Cc2cccc(OC)c2O)CC1 | 3 | . | 40* | -1 | 4 | 6 | -6 | 4
CC1CCN(c2ccccc2NC(=O)c2ccc([N+](=O)[O-])o2)CC1 | . | . | . | 5 | . | . | . | .
O=C(NNC(=O)C12CC3CC(CC(C3)C1)C2)c1cnccn1 | 4 | . | -6 | -2 | 1 | 0 | . | .
Cc1cc(N(C)N)nc(NC(=O)NS(=O)(=O)c2ccccc2Cl)n1 | . | . | . | -2 | . | . | . | .
CCOC(=O)Nc1ccc2c(c1)N(C(=O)CCN1CCOCC1)c1ccccc1S2=O (centres undefined) | 3 | 2 | 41* | 10 | 4 | 13 | -2 | 23
Oc1ccc(Cl)cc1N=Cc1sc2ccccc2c1Cl | 2 | -3 | 40* | 0 | 16 | -22 | 21 | 86*
Cc1nn(C(C)C(=O)c2cccc(Cl)c2)c(C)c1[N+](=O)[O-] (centres undefined) | 2 | -1 | 0 | 1 | 4 | 12 | . | .
CN(C)S(=O)(=O)c1ccc(-c2csc(N/N=C/c3ccc(O)cc3)n2)cc1 | . | 1 | 45* | 2 | 13 | . | 49* | 94*
O=C1CCCN1CCCN=c1c([N+](=O)[O-])nn(-c2ccc(Cl)cc2)n1O | 18 | -3 | 32* | 18 | 25 | 6 | 8 | 38*
Cc1ccc(S(=O)(=O)N(CCCN2CCCC2=O)Cc2cc3c(C)ccc(C)c3[nH]c2=O)cc1 | 1 | -3 | 62* | 5 | 23 | -2 | -6 | 12
O=C(c1nnsc1S(=O)(=O)c1ccc(Cl)cc1)N1CCOCC1 | 2 | 5 | 76* | 19 | 3 | 38 | 45* | 75*
O=C(Nc1cnccn1)C1c2ccccc2Oc2ccccc21 | 2 | . | -3 | 0 | 3 | 11 | . | .
CC[n+]1c(/C=C(\C)OC)sc2ccccc21 | 3 | 0 | -1 | 1 | 9 | -8 | . | .
C#Cc1cccc(C(=O)N2CCCC(C(=O)c3ccc(OC)cc3C)C2)c1 (centres undefined) | . | . | . | -5 | . | . | . | .
Oc1ccc(CN2CCC(Cc3ccccc3)CC2)c2cccnc12 | 3 | 0 | 83* | -12 | 0 | 58* | 84* | 98*
CCCCn1c(=N)n(CC(=O)c2ccc(Br)s2)c2ccccc21 | . | 0 | 71* | -1 | -4 | . | 6 | 60*
Oc1ccc(/C=N/Nc2nccnc2Cl)c(O)c1 | 4 | . | 32* | -3 | 8 | . | 71* | 91*
CC(=O)Nc1ccc(Nc2cc(C)nc3c(-c4ccccc4)cnn23)cc1 | 6 | 1 | 1 | -2 | 4 | -165 | . | .
O=C(c1ccco1)N(Cc1cc2ccccc2[nH]c1=O)C1CCCCC1 | 1 | -2 | -5 | 2 | -4 | -14 | . | .
CC(=O)Oc1ccc(Cl)cc1/C=C/c1cc(OC(C)=O)c2ccccc2n1 | 2 | -3 | 24* | 10 | 23 | 1 | 30* | 48*
Cc1nn(-c2ccccc2)c(C)c1NC(=O)COc1ccc2ccccc2c1 | 2 | 1 | 90* | 2 | 4 | -3 | -5 | -5
COc1cccc(NC(=O)N2CCCC2C(=O)NCc2ccccc2)c1 (centres undefined) | 2 | -1 | -4 | -5 | 4 | -22 | . | .
Cc1cc(C)c2nc(SCC(=O)N3CC(=O)Nc4ccccc43)c(C#N)cc2c1 | 10 | 44 | 67* | 0 | 4 | 96* | 97* | 99*
SMILES | MT stabilizer | b-catenin transl | Ba/F3 V617F tox | IEC-6 tox | BaF3 parental | APP 5UTR inh | BaF3 tox 2 | JAK2V617F conf
O=C(Nc1ccc2nc3n(c(=O)c2c1)CCCCC3)c1ccccc1[N+](=O)[O-] | . | . | . | -2 | . | . | . | .
CCCC(=O)Nc1ccc(Cl)c(NC(=O)c2cccnc2)c1 | 3 | 0 | 60* | 0 | 2 | -4 | -3 | -4
O=C(CSc1ccc(-c2ccccc2)nn1)Nc1ccc2c(c1)OCCO2 | 3 | -1 | 46* | 8 | 8 | -16 | -4 | -14
COc1cc(/C=C2/SC(=S)N(Cc3ccccc3)C2=O)ccc1O | . | . | . | 10 | . | . | . | .
O=S(=O)(Nc1ccc(F)cc1)c1cccc2nsnc12 | . | . | . | 6 | . | . | . | .
Oc1ccc(/C=N/Nc2ncc(Br)cn2)c(O)c1 | 9 | 0 | 15 | 1 | 18 | -19 | . | .
Cc1ccc(/C=N/NC(=O)CSc2nc3ccccc3c(=O)n2-c2ccccc2C)s1 | 4 | -2 | -2 | -6 | 1 | 18 | . | .
Cc1cccc(NC(=O)c2ccc(CN3CCc4ccccc4C3)cc2)c1C | 4 | 1 | 2 | 4 | 4 | 19 | . | .
Cc1nc2c(=O)n(C)c(=O)n(C)c2nc1Cl | 5 | 4 | 39* | 19 | 9 | 46* | 17 | 62*
CN(C)S(=O)(=O)c1ccc(Cl)c(NC(=O)CSc2nc3c(cc2C#N)C(=O)CC(C)(C)C3)c1 | 4 | . | -1 | -2 | 0 | 12 | . | .
COc1ccccc1NS(=O)(=O)c1cccc(-n2c(O)c(C=Nc3ccccc3C(=O)O)c3ccccc3c2=O)c1 | . | -2 | 24* | 8 | 8 | . | 8 | 32*
C=C(C)CNC(=S)Nc1cccc(S(=O)(=O)NC2=NCCC2)c1 | 2 | -2 | 1 | 0 | 11 | 4 | . | .
c1ccc(CCNc2nc(-c3ccccn3)nc3ccccc23)cc1 | . | 4 | 58* | 8 | 9 | . | 10 | 88*
Cc1cc(=O)n2nc(N3CCC(C(=O)NCc4ccccc4Cl)CC3)sc2n1 | . | . | . | -4 | . | . | . | .
COc1ccccc1N1CCN(CCOc2c(OC)cccc2OC)CC1 | 1 | . | 26* | 6 | 5 | 12 | -3 | 22
CC1=CC(C)(C)N(S(=O)(=O)c2ccc(C)cc2)c2ccccc21 | 12 | . | 30* | 5 | 11 | 20 | 46* | 94*
C=CCn1c(CNC(=O)c2ccco2)nnc1SCC(=O)N1c2ccccc2Sc2ccccc21 | 3 | . | 71* | 3 | 22 | -2 | -1 | -1
COc1ccc(-c2nnc(SCC(=O)Nc3ncc(C)s3)n2-c2ccccc2)cc1OC | 58* | 32 | 86* | 10 | 7 | -4 | 18 | 22
CCC(=O)OCC(=O)N=c1sccn1Cc1ccccc1Cl | . | . | . | -6 | . | . | . | .
NC(N)=NC(=S)Nc1ccc(Cl)cc1 | . | 1 | 4 | -4 | -1 | . | . | .
Cc1cc2c(Nc3cccc(O)c3)ncnc2s1 | . | . | . | 7 | . | . | . | .
O=C(CCOc1ccccc1)N1CCN(c2ccc(O)cc2)CC1 | . | -1 | 25* | 0 | 6 | . | 5 | 14
CNC(=O)c1nnsc1S(=O)(=O)c1ccc(Cl)cc1 | 3 | -1 | 91* | 48* | 8 | 95* | 68* | 98*
O=[N+]([O-])/C(C=Nc1ccccc1O)=C\Nc1ccccc1O | . | 0 | 39* | 8 | 17 | . | 13 | 68*
